Assay results as given in ChEMBL document CHEMBL1156877, “Discovery of 6-benzyloxyquinolines as c-Met selective kinase inhibitors” (Bioorg Med Chem Lett, 2010).

Columns and labels:
[1] = target: Vascular endothelial growth factor receptor 2 (Homo sapiens, UniProt P35968); assay: Inhibition of recombinant KDR by TR-FRET assay
Summary of the method: (§1)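 Recombinant tyrosine kinase incubated with test compound and substrate peptide/ATP for 90 min at 30 °C; enzyme amount, ATP level, substrate and cation vary by kinase. Reaction stopped, then TR-FRET reagent with europium-labelled anti-phospho-substrate antibody added for 5 min at room temperature; substrate phosphorylation read as time-resolved fluorescence.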

[2] = target: Proto-oncogene tyrosine-protein kinase Src (Homo sapiens, UniProt P12931); assay: Inhibition of recombinant Src by TR-FRET assay; summary of the method: as §1
Sequence of Proto-oncogene tyrosine-protein kinase Src (P12931 2-536 limits assumed): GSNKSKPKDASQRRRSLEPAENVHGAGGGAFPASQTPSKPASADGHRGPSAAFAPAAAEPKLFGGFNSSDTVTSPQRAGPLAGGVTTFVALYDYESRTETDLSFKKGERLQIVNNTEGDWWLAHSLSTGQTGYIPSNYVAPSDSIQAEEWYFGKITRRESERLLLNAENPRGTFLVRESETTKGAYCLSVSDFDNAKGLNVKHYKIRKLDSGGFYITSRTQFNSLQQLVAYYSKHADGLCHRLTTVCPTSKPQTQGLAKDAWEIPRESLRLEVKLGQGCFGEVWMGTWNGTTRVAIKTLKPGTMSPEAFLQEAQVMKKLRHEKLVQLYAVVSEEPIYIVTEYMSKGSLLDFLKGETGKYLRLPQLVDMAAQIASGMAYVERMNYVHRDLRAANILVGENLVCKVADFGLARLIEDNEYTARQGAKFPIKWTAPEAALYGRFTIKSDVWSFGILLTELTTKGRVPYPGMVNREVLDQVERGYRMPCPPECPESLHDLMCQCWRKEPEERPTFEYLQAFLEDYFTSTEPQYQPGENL

[3] = system: MKN-45; assay: Cytotoxicity against human MKN45 cells after 96 hrs by WST8 assay; format: functional, cell-based; conditions: MKN-45, 96 h
Summary of the method: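 Tumour cells exposed to a range of compound concentrations for 96 h; cytotoxicity read with WST-8 cell counting kit.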

[4] = target: T1, Tyrosine-protein kinase receptor UFO (Homo sapiens, UniProt P30530); assay: Inhibition of recombinant AXL by TR-FRET assay; summary of the method: as §1
T1 sequence (P30530 whole entry): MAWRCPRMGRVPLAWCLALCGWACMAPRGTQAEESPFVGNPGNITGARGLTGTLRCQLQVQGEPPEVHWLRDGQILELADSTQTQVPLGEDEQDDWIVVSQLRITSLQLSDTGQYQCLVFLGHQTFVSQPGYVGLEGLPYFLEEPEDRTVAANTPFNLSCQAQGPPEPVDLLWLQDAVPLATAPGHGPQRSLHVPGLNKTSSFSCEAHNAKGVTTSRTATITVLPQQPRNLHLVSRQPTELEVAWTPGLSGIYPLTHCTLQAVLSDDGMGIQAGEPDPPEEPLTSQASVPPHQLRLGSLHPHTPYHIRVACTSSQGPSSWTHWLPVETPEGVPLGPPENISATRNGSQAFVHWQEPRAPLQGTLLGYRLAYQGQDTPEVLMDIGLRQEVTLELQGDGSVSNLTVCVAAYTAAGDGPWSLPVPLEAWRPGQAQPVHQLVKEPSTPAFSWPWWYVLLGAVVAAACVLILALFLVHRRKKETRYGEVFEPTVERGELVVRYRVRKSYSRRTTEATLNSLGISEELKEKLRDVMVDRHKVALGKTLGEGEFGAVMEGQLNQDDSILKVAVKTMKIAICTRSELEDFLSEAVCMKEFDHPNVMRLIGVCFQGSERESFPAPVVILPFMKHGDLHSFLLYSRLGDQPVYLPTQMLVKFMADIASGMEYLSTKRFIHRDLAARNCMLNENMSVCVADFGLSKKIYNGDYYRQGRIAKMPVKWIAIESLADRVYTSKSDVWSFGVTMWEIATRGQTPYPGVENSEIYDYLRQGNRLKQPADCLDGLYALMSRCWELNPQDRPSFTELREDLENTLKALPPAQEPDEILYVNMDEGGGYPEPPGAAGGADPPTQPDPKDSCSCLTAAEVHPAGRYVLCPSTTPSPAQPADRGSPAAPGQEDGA

[5] = target: Ephrin type-A receptor 2 (Homo sapiens, UniProt P29317); assay: Inhibition of recombinant EphA2 by TR-FRET assay; summary of the method: as §1
[6] = Solubility in fasted state simulated intestinal fluid; format: physicochemical
[7] = target: Macrophage-stimulating protein receptor (Homo sapiens, UniProt Q04912); assay: Inhibition of recombinant RON by TR-FRET assay; summary of the method: as §1
[8] = target: Leukocyte tyrosine kinase receptor (Homo sapiens, UniProt P29376); assay: Inhibition of recombinant LTK by TR-FRET assay; summary of the method: as §1
[9] = target: Fibroblast growth factor receptor 2 (Homo sapiens, UniProt P21802); assay: Inhibition of recombinant FGFR2 by TR-FRET assay; summary of the method: as §1
[10] = target: T2, Receptor-type tyrosine-protein kinase FLT3 (Homo sapiens, UniProt P36888); assay: Inhibition of recombinant Flt3 by TR-FRET assay; summary of the method: as §1
T2 sequence (P36888 whole entry): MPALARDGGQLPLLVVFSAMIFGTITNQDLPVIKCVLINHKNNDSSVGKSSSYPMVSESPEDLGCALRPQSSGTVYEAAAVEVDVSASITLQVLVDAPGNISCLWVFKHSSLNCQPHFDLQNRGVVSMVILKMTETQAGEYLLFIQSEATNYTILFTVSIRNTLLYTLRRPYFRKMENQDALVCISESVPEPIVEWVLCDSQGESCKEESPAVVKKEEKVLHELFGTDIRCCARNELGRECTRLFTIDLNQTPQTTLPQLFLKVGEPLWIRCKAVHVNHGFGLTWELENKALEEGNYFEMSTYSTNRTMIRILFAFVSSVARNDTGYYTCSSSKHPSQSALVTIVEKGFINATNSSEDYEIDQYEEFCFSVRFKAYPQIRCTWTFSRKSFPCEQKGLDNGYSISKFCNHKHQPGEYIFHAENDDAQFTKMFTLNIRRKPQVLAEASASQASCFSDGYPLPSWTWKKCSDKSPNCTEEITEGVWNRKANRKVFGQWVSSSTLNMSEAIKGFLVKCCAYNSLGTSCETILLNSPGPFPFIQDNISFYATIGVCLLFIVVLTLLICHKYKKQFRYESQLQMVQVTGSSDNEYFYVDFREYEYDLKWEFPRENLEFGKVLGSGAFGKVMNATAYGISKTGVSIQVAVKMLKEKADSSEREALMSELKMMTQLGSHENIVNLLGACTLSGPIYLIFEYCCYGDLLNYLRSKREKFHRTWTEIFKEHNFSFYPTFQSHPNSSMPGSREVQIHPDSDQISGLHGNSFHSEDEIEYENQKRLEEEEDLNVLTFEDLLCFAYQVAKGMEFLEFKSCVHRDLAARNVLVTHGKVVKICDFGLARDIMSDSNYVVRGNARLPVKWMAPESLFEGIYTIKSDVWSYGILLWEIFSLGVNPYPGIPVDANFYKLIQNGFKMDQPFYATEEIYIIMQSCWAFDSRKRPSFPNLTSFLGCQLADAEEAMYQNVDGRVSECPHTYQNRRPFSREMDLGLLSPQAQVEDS

[11] = target: Tyrosine-protein kinase Fyn (Homo sapiens, UniProt P06241); assay: Inhibition of recombinant Fyn by TR-FRET assay; summary of the method: as §1
[12] = target: Insulin-like growth factor 1 receptor (Homo sapiens, UniProt P08069); assay: Inhibition of recombinant IGF1R by TR-FRET assay; summary of the method: as §1
[13] = target: Tyrosine-protein kinase Lck (Homo sapiens, UniProt P06239); assay: Inhibition of recombinant LCK by TR-FRET assay
[14] = target: Mast/stem cell growth factor receptor Kit (Homo sapiens, UniProt P10721); assay: Inhibition of recombinant Kit by TR-FRET assay; summary of the method: as §1
[15] = Inhibition of recombinant PDGFR by TR-FRET assay; summary of the method: as §1
[16] = target: Insulin receptor (Homo sapiens, UniProt P06213); assay: Inhibition of recombinant InsR by TR-FRET assay
[17] = target: Tyrosine-protein kinase Yes (Homo sapiens, UniProt P07947); assay: Inhibition of recombinant YES by TR-FRET assay; summary of the method: as §1
[18] = target: Protein-tyrosine kinase 6 (Homo sapiens, UniProt Q13882); assay: Inhibition of recombinant BRK by TR-FRET assay; summary of the method: as §1
[19] = target: Tyrosine-protein kinase ABL1 (Homo sapiens, UniProt P00519); assay: Inhibition of recombinant Abl by TR-FRET assay; summary of the method: as §1
Sequence of Tyrosine-protein kinase ABL1 (P00519 whole entry): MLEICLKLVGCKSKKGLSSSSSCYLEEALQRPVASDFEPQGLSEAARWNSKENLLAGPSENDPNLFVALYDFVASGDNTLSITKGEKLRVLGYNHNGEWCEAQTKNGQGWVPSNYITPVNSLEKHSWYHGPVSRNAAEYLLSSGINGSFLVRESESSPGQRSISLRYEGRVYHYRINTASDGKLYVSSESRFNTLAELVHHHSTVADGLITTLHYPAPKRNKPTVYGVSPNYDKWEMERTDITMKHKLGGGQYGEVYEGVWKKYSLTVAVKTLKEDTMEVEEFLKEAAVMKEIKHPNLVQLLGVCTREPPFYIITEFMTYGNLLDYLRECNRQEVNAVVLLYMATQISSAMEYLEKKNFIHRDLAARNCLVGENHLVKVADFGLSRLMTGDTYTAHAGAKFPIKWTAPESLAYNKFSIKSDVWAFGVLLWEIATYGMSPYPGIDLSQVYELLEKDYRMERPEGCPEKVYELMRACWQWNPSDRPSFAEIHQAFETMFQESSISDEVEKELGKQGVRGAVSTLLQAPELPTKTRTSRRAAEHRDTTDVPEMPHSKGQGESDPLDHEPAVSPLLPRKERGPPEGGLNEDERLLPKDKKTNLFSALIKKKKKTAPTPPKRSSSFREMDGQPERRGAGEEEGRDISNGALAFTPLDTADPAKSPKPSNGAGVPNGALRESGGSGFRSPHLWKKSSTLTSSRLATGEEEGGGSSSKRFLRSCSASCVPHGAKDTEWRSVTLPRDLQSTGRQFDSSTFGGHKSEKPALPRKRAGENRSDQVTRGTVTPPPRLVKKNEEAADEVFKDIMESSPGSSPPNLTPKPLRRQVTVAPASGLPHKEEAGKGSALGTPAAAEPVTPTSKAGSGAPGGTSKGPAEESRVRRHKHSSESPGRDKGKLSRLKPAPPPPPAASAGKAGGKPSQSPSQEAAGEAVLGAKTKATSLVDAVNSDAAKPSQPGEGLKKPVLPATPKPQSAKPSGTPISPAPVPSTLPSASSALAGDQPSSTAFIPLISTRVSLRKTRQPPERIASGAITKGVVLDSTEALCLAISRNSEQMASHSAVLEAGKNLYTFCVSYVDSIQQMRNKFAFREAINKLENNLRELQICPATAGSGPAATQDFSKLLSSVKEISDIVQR

[20] = target: T3, Aurora kinase A (Homo sapiens, UniProt O14965); assay: Inhibition of recombinant Aurora A by IMAP assay
T3 sequence (O14965 whole entry): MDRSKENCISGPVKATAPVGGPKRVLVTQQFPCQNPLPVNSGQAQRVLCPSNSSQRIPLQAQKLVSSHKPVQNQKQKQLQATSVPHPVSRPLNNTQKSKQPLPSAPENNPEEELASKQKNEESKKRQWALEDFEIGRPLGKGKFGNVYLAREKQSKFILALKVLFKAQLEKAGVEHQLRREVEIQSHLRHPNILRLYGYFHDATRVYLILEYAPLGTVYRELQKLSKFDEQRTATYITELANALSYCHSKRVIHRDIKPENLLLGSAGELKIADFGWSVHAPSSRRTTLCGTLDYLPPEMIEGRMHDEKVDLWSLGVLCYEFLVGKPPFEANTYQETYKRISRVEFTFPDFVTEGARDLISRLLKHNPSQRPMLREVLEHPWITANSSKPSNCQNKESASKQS
Summary of the method: (§2)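 Recombinant enzyme mixed with test compound and substrate peptide/ATP solution, incubated 90 min at 30 °C; enzyme quantity, ATP, substrate and cation set per kinase. IMAP reagent then added for 5 min at room temperature, and peptide phosphorylation quantified by fluorescence polarization.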

[21] = Inhibition of recombinant PKA by IMAP assay; summary of the method: as §2
[22] = target: RAC-alpha serine/threonine-protein kinase (Homo sapiens, UniProt P31749); assay: Inhibition of recombinant AKT1 by IMAP assay; summary of the method: as §2
[23] = target: Cyclin-dependent kinase 1 (Homo sapiens, UniProt P06493); assay: Inhibition of recombinant CDK1 by IMAP assay; summary of the method: as §2
[24] = target: Protein kinase C alpha type (Homo sapiens, UniProt P17252); assay: Inhibition of recombinant PKCalpha by IMAP assay; summary of the method: as §2
[25] = target: T4, Protein kinase C beta type (Homo sapiens, UniProt P05771); assay: Inhibition of recombinant PKCbeta1 by IMAP assay; summary of the method: as §2
T4 sequence (P05771 whole entry): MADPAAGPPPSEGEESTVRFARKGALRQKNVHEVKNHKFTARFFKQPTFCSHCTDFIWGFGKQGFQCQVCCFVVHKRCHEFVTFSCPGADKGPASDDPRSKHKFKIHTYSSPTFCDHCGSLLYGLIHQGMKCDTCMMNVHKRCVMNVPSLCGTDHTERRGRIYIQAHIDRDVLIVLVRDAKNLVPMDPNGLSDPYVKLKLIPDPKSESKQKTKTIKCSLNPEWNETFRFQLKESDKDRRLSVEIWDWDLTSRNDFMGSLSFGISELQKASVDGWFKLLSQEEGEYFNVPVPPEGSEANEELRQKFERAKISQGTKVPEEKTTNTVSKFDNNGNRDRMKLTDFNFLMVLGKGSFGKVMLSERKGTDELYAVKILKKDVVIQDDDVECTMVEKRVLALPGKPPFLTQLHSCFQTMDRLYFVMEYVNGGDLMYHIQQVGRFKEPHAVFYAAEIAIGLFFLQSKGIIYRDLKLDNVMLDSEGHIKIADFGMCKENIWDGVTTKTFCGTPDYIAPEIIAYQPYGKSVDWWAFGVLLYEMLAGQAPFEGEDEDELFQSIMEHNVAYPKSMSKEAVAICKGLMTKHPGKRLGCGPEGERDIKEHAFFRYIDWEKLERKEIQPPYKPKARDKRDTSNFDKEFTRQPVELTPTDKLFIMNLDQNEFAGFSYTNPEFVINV

[26] = target: Cyclin-dependent kinase 2 (Homo sapiens, UniProt P24941); assay: Inhibition of recombinant CDK2 by IMAP assay; summary of the method: as §2
[27] = target: T4, Protein kinase C beta type; assay: Inhibition of recombinant PKCbeta2 by IMAP assay; summary of the method: as §2
[28] = target: Hepatocyte growth factor receptor (Homo sapiens, UniProt P08581); assay: Inhibition of recombinant c-Met by TR-FRET assay
Sequence of Hepatocyte growth factor receptor (P08581 whole entry): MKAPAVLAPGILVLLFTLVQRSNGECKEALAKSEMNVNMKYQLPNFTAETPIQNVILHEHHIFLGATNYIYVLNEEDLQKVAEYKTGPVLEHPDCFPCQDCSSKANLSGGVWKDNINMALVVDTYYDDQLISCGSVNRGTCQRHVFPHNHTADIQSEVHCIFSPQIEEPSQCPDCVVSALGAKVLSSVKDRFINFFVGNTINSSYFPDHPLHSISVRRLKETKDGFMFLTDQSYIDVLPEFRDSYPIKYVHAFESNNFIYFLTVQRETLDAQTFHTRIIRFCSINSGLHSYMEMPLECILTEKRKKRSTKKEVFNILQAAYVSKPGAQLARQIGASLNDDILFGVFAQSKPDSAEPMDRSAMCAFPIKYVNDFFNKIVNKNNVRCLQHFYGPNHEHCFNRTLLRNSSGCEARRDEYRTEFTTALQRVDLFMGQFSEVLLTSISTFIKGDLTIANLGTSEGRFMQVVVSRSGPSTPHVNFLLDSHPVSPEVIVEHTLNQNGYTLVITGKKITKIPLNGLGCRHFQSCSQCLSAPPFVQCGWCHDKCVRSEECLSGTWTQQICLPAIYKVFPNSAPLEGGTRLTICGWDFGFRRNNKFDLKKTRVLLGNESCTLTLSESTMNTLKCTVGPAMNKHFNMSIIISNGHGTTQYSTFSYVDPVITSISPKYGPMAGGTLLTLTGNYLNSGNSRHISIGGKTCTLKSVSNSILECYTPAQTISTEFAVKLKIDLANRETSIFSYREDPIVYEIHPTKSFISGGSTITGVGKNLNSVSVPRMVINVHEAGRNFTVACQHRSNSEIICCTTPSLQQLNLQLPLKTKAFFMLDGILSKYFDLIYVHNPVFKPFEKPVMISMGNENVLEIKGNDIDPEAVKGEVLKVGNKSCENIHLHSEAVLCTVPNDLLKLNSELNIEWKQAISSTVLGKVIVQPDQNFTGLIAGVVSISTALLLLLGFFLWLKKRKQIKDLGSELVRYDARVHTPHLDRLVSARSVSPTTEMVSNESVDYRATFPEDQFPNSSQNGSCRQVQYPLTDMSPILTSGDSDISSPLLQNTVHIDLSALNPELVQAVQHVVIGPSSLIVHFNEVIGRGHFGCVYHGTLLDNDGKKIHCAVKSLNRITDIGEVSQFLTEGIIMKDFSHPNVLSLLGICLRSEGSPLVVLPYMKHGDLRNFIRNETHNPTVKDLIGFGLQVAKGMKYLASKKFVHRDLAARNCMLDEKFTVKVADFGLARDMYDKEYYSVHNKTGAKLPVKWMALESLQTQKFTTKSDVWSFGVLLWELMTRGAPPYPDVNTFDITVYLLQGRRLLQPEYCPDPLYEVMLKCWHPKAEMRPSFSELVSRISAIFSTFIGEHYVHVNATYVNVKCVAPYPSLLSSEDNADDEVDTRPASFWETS

Sequence of Vascular endothelial growth factor receptor 2 (P35968 whole entry): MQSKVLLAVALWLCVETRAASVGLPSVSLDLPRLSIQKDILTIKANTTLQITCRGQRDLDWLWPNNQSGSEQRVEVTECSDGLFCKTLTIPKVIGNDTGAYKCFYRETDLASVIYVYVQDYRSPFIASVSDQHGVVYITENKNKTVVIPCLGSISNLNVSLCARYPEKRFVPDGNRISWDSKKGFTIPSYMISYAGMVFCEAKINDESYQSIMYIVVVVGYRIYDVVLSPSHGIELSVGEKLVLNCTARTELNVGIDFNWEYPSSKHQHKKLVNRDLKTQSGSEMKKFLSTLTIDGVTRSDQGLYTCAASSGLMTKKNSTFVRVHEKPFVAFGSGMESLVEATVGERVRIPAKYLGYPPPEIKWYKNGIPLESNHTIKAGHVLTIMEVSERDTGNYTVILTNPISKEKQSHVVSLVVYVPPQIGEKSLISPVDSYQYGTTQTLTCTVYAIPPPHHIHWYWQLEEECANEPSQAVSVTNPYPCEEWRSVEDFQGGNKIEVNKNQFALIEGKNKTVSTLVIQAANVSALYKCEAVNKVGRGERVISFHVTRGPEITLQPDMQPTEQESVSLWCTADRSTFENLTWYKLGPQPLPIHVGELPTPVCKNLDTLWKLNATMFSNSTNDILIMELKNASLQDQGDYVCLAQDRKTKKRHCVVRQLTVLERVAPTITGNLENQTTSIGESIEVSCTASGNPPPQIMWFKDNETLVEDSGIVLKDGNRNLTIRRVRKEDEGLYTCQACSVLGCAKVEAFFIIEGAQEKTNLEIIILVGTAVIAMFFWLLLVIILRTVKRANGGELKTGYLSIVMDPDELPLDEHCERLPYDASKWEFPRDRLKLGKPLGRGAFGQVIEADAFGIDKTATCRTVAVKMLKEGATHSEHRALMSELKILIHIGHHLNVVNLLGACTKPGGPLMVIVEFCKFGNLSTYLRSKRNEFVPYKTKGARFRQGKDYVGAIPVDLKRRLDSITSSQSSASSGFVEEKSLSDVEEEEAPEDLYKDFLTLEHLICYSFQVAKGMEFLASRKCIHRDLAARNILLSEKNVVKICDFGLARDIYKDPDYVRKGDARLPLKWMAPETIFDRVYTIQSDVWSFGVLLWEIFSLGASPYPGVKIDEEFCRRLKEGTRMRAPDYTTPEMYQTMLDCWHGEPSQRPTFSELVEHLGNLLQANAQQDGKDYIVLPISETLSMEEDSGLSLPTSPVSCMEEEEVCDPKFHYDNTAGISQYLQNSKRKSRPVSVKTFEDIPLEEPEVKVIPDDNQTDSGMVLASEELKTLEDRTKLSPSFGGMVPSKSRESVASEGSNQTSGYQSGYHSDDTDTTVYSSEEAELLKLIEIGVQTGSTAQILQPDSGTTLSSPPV

## CC(Oc1ccc2ncc(/C=C/C(N)=O)cc2c1)c1c(Cl)ccc(F)c1Cl (racemic)
[1]
  IC50: 26 µM
[2]
  IC50: > 50 µM
[3]
  IC50: 0.35 µM

## C[C@@H](Oc1ccc2ncc(/C=C/C(N)=O)cc2c1)c1c(Cl)ccc(F)c1Cl
[4]
  IC50: 0.57 µM
[5]
  IC50: 4.4 µM
[1]
  IC50: 11 µM
[6]
  solubility: < 13 µg/mL
[7]
  IC50: 0.45 µM
[8]
  IC50: 18 µM
[9]
  IC50: 6.9 µM
[10]
  IC50: 32 µM
[11]
  IC50: 28 µM
[12]
  IC50: > 50 µM
[13]
  IC50: 14 µM
[14]
  IC50: > 50 µM
[15]
  IC50: > 50 µM
[16]
  IC50: > 50 µM
[17]
  IC50: 26 µM
[18]
  IC50: 32 µM
[19]
  IC50: 10 µM
[20]
  IC50: 6.4 µM
[21]
  IC50: > 50 µM
[22]
  IC50: > 50 µM
[23]
  IC50: > 50 µM
[24]
  IC50: > 50 µM
[25]
  IC50: > 50 µM
[26]
  IC50: > 50 µM
[27]
  IC50: > 50 µM

## CC(Oc1ccc2ncccc2c1)c1c(Cl)ccc(F)c1Cl (racemic)
[28]
  IC50: 0.453 µM
[1]
  IC50: 32 µM
[2]
  IC50: > 50 µM

## CC(Oc1ccc2ncc(/C=C/C(=O)N(C)C)cc2c1)c1c(Cl)ccc(F)c1Cl (racemic)
[28]
  IC50: 0.059 µM
[1]
  IC50: > 50 µM
[2]
  IC50: > 50 µM
[3]
  IC50: 0.61 µM

## CC(Oc1ccc2ncc(CCC(N)=O)cc2c1)c1c(Cl)ccc(F)c1Cl (racemic)
[28]
  IC50: 0.205 µM
[1]
  IC50: 50 µM
[2]
  IC50: > 50 µM
[3]
  IC50: 4.4 µM

## C[C@@H](Oc1ccc2ncccc2c1)c1c(Cl)ccc(F)c1Cl
[4]
  IC50: 14 µM
[5]
  IC50: > 50 µM
[28]
  IC50: 0.13 µM
[1]
  IC50: 23 µM
[2]
  IC50: 22 µM
[7]
  IC50: 3.6 µM
[8]
  IC50: > 50 µM
[9]
  IC50: 24 µM
[10]
  IC50: 46 µM
[11]
  IC50: > 50 µM
[12]
  IC50: > 50 µM
[13]
  IC50: > 50 µM
[14]
  IC50: 41 µM
[15]
  IC50: > 50 µM
[17]
  IC50: > 50 µM
[18]
  IC50: > 50 µM
[19]
  IC50: > 50 µM
[20]
  IC50: > 50 µM
[21]
  IC50: > 50 µM
[22]
  IC50: > 50 µM
[23]
  IC50: > 50 µM
[25]
  IC50: > 50 µM
[26]
  IC50: > 50 µM
[27]
  IC50: > 50 µM

## C[C@H](Oc1ccc2ncccc2c1)c1c(Cl)ccc(F)c1Cl
[28]
  IC50: 1.2 µM
[1]
  IC50: > 50 µM
[2]
  IC50: 20 µM

## CC(Oc1ccc2ncc(/C=C/C(=O)O)cc2c1)c1c(Cl)ccc(F)c1Cl (racemic)
[28]
  IC50: 0.094 µM
[1]
  IC50: > 50 µM
[2]
  IC50: > 50 µM
[3]
  IC50: 10.2 µM

## CNC(=O)/C=C/c1cnc2ccc(OC(C)c3c(Cl)ccc(F)c3Cl)cc2c1 (racemic)
[1]
  IC50: > 50 µM
[2]
  IC50: > 50 µM
[3]
  IC50: 0.24 µM

## CC(Oc1ccc2ncc(/C=C/CN)cc2c1)c1c(Cl)ccc(F)c1Cl (racemic)
[28]
  IC50: 0.368 µM
[1]
  IC50: 33 µM
[2]
  IC50: 46 µM
[3]
  IC50: 4.3 µM
